ChEMBL document CHEMBL1144782, “Isoindolo[2,1-a]quinoxaline derivatives, novel potent antitumor agents with dual inhibition of tubulin polymerization and topoisomerase I” (2008)
Several values for one entry are separate records, joined by “and”; a condition that tells them apart may be missing. Equal entries are not always repeated.

How the values were obtained:
Tubulin (Sus scrofa) = Tubulin (Sus scrofa) (UniProt P02554+P02550); assay: Inhibition of pig brain tubulin polymerization
[1] = Antitumor activity against human […] cells; format: functional
Method in brief: (§1)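 Run by the NCI in its in vitro disease-oriented screen of about 60 human tumour cell lines. For each line it reports pGI50 (50% net growth inhibition), pTGI (total growth inhibition) and pLC50 (50% net cell death), each as –log molar concentration. Where an effect was not reached within the tested range, the highest tested concentration was used.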

MCF7 [2] = assay: Resistance index, Ratio of GI50 for human multidrug-resistant MCF7 cells to GI50 for human MCF7 cells; format: functional
Method in brief: (§2)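 Growth inhibition by MTT after 72 h incubation. Resistant sublines: LoVoDoxo and MCF-7 MDR were kept in 0.1 µg/mL doxorubicin; CEMVbl-100 was selected against vinblastine. GI50 given as mean ± SEM of three independent experiments. Resistance index is resistant-line GI50 over parental GI50.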

PC-3 = assay: Antitumor activity against human PC3 cells; format: functional; method in brief: as §1
SN12C = assay: Antitumor activity against human SN12C cells; format: functional; method in brief: as §1
M14 = assay: Antitumor activity against human M14 cells; format: functional; method in brief: as §1
NCI-H460 = assay: Cell viability against human NCI-H460 cells at 10 uM; format: functional
DU-145 = assay: Antitumor activity against human DU145 cells; format: functional; method in brief: as §1
MCF7 [3] = assay: Growth inhibition of human MCF7 cells after 72 hrs by MTT assay; format: functional; conditions: MCF7, 72 h; method in brief: as §2
HCT-116 = assay: Antitumor activity against human HCT116 cells; format: functional; method in brief: as §1
786-0 = assay: Antitumor activity against human 786-0 cells; format: functional; method in brief: as §1
EKVX = assay: Antitumor activity against human EKVX cells; format: functional; method in brief: as §1
SF-539 = assay: Antitumor activity against human SF539 cells; format: functional; method in brief: as §1
HCC 2998 = assay: Antitumor activity against human HCC2998 cells; format: functional; method in brief: as §1
CAKI-1 = assay: Antitumor activity against human CAKI1 cells; format: functional; method in brief: as §1
SK-MEL-2 = assay: Antitumor activity against human SKMEL2 cells; format: functional; method in brief: as §1
A498 = assay: Antitumor activity against human A498 cells; format: functional; method in brief: as §1
SF-268 = assay: Antitumor activity against human SF268 cells; format: functional; method in brief: as §1
HOP-92 = assay: Antitumor activity against human HOP92 cells; format: functional; method in brief: as §1
OVCAR-4 = assay: Antitumor activity against human OVCAR4 cells; format: functional; method in brief: as §1
CCRF-CEM = assay: Resistance index, Ratio of GI50 for human vinblastine-resistant CEM cells to GI50 for human CEM cells; format: functional
SNB-19 = assay: Antitumor activity against human SNB19 cells; format: functional; method in brief: as §1
A549 = assay: Antitumor activity against human A549 cells; format: functional; method in brief: as §1
SK-MEL-5 = assay: Antitumor activity against human SKMEL5 cells; format: functional; method in brief: as §1
MCF7 [4] = assay: Antitumor activity against human MCF7 cells; format: functional; method in brief: as §1
OVCAR-3 = assay: Antitumor activity against human OVCAR-3 cells; format: functional; method in brief: as §1
HCT-15 = assay: Antitumor activity against human HCT15 cells; format: functional; method in brief: as §1
MCF7 [5] = assay: Cell viability against human MCF7 cells at 10 uM; format: functional
SK-OV-3 = assay: Antitumor activity against human SKOV3 cells; format: functional; method in brief: as §1
IGROV-1 = assay: Antitumor activity against human IGROV1 cells; format: functional; method in brief: as §1
SK-MEL-28 = assay: Antitumor activity against human SKMEL28 cells; format: functional; method in brief: as §1
NCI-H522 = assay: Antitumor activity against human NCI-H522 cells; format: functional; method in brief: as §1
NCI/ADR-RES = assay: Antitumor activity against human NCI/ADR-RES cells; format: functional; method in brief: as §1
MDA-MB-435 = assay: Antitumor activity against human MDA-MB-435 cells; format: functional; method in brief: as §1
RPMI-8226 = assay: Antitumor activity against human RPMI8226 cells; format: functional; method in brief: as §1
SNB-75 = assay: Antitumor activity against human SNB75 cells; format: functional; conditions: Homo sapiens, SNB-75; method in brief: as §1
Malme-3M = assay: Antitumor activity against human MALME3M cells; format: functional; method in brief: as §1
LOX IMVI = assay: Antitumor activity against human LOXIMVI cells; format: functional; method in brief: as §1
COLO 205 = assay: Antitumor activity against human COLO205 cells; format: functional; method in brief: as §1
[6] = Antitumor activity against human NCI-H322 cells; format: functional; method in brief: as §1
RXF 393 = assay: Antitumor activity against human RXF393 cells; format: functional; method in brief: as §1
[7] = read-out: Log LC50 (the source's name) (converted)

Tubulin (Sus scrofa), sequence (P02550 whole entry, looked up): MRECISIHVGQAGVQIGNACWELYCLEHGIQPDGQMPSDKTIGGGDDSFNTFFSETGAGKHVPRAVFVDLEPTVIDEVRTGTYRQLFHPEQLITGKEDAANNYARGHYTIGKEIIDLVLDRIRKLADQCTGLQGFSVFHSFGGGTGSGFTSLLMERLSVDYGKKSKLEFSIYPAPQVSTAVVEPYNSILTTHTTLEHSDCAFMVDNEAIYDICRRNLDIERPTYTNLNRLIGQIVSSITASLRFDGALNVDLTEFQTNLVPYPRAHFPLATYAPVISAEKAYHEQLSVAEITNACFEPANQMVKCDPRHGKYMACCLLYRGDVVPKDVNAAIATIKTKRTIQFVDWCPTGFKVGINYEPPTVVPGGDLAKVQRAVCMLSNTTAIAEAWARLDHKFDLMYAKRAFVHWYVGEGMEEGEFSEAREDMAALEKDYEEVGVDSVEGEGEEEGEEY
Tubulin (Sus scrofa), sequence (P02554 whole entry, looked up): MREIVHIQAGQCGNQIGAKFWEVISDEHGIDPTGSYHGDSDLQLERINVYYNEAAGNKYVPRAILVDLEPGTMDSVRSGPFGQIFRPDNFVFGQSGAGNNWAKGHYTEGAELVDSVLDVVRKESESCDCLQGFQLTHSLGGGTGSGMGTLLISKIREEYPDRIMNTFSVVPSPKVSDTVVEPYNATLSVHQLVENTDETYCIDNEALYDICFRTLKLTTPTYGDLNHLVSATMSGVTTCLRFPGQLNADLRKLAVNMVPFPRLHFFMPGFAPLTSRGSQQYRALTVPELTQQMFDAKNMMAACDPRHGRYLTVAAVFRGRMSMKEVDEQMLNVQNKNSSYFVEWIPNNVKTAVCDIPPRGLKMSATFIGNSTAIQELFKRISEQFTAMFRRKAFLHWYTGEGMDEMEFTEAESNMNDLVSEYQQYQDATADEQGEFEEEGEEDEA

With `Cc1cccc2c1[nH]c(=O)c1c3ccccc3cn21` the Activity (Tubulin (Sus scrofa)) was > 10 µM, the GI50 [1] was 2.4 µM and the LC50 [1] was > 100 µM. It also gave a TGI ([1]; read-out: pTGI (converted)) of 17.4 µM, a RatioGI50 (MCF7 [2]) of 2.2 and a GI50 (PC-3) of 3.89 µM. The LC50 (50% net cell death) (PC-3) was > 100 µM, the TGI (PC-3; read-out: pTGI (converted)) was 44.7 µM and the GI50 (SN12C) was 1.82 µM. For the same compound, the LC50 (SN12C) was > 100 µM, the TGI (SN12C; read-out: pTGI (converted)) was 19.1 µM and the GI50 (M14) was 12.6 µM. For the same compound, the CC50 (M14; [7]) was 77.6 µM, the TGI (M14; read-out: pTGI (converted)) was 30.9 µM and the Activity (NCI-H460) was 2%. For the same compound, the GI50 (DU-145) was 5.25 µM and 17.4 µM, the CC50 (DU-145; Homo sapiens, DU-145, read-out: Log LC50 (the source's name) (converted)) was 41.7 µM and the GI50 (MCF7 [3]) was 3.7 µM. It also gave a GI50 (HCT-116) of 2.69 µM, an LC50 (HCT-116) of 33.9 µM and a TGI (HCT-116; read-out: pTGI (converted)) of 11.7 µM. The GI50 (786-0) was 5.89 µM, the CC50 (786-0; [7]) was > 100 µM and the TGI (786-0; read-out: pTGI (converted)) was 32.4 µM. The GI50 (EKVX) was 5.62 µM, the LC50 (50% net cell kill) (EKVX) was > 100 µM and the TGI (EKVX; read-out: pTGI (converted)) was 44.7 µM. The GI50 (SF-539) was 3.89 µM, the LC50 (50% net cell kill) (SF-539) was 40.7 µM and the TGI (SF-539; read-out: pTGI (converted)) was 15.8 µM. It also gave a GI50 (HCC 2998) of 4.57 µM, an LC50 (HCC 2998) of 40.7 µM and a TGI (HCC 2998; read-out: pTGI (converted)) of 16.2 µM. The GI50 (CAKI-1) was 2.19 µM, the LC50 (CAKI-1) was > 100 µM and the TGI (CAKI-1; read-out: pTGI (converted)) was 8.71 µM. The GI50 (SK-MEL-2) was 14.5 µM, the LC50 (SK-MEL-2) was > 100 µM and the TGI (SK-MEL-2; read-out: pTGI (converted)) was > 100 µM. For the same compound, the GI50 (A498) was 16.2 µM, the CC50 (A498; [7]) was > 100 µM and the TGI (A498; read-out: pTGI (converted)) was 41.7 µM. The GI50 (SF-268) was 3.02 µM, the CC50 (SF-268; [7]) was 75.9 µM and the TGI (SF-268; read-out: pTGI (converted)) was 8.51 µM. For the same compound, the GI50 (HOP-92) was 3.98 µM, the LC50 (HOP-92) was > 100 µM and the TGI (HOP-92; read-out: pTGI (converted)) was 32.4 µM. For the same compound, the GI50 (OVCAR-4) was 6.76 µM, the LC50 (50% net cell kill) (OVCAR-4) was > 100 µM and the TGI (OVCAR-4; read-out: pTGI (converted)) was > 100 µM. For the same compound, the RatioGI50 (CCRF-CEM) was 1.04, the GI50 (SNB-19) was 15.5 µM and the CC50 (SNB-19; [7]) was > 100 µM. The TGI (SNB-19; read-out: pTGI (converted)) was 47.9 µM, the GI50 (A549) was 5.01 µM and the CC50 (A549; [7]) was > 100 µM. The TGI (A549; read-out: pTGI (converted)) was > 100 µM, the GI50 (SK-MEL-5) was 11.7 µM and the LC50 (SK-MEL-5) was 49 µM. The TGI (SK-MEL-5; read-out: pTGI (converted)) was 24 µM, the GI50 (MCF7 [4]) was < 0.01 µM and the LC50 (50% net cell kill) (MCF7 [4]) was 39.8 µM. The TGI (MCF7 [4]; read-out: pTGI (converted)) was 12.6 µM, the GI50 (OVCAR-3) was 4.79 µM and the LC50 (50% net cell death) (OVCAR-3) was > 100 µM. For the same compound, the TGI (OVCAR-3; read-out: pTGI (converted)) was 28.2 µM, the GI50 (HCT-15) was 5.25 µM and the CC50 (HCT-15; [7]) was > 100 µM. For the same compound, the TGI (HCT-15; read-out: pTGI (converted)) was 31.6 µM, the Activity (MCF7 [5]) was 27% and the GI50 (SK-OV-3) was 27.5 µM. For the same compound, the LC50 (50% net cell kill) (SK-OV-3) was > 100 µM, the TGI (SK-OV-3; read-out: pTGI (converted)) was > 100 µM and the GI50 (IGROV-1) was 3.72 µM. For the same compound, the CC50 (IGROV-1; [7]) was > 100 µM, the TGI (IGROV-1; read-out: pTGI (converted)) was > 100 µM and the GI50 (SK-MEL-28) was 6.92 µM. For the same compound, the CC50 (SK-MEL-28; [7]) was > 100 µM, the TGI (SK-MEL-28; read-out: pTGI (converted)) was > 100 µM and the GI50 (NCI-H522) was 6.46 µM. For the same compound, the CC50 (NCI-H522; [7]) was > 100 µM, the TGI (NCI-H522; read-out: pTGI (converted)) was 64.6 µM and the GI50 (NCI/ADR-RES) was 12 µM. For the same compound, the LC50 (NCI/ADR-RES) was > 100 µM, the TGI (NCI/ADR-RES; read-out: pTGI (converted)) was 34.7 µM and the GI50 (MDA-MB-435) was 3.16 µM. It also gave an LC50 (50% net cell death) (MDA-MB-435) of 95.5 µM, a TGI (MDA-MB-435; read-out: pTGI (converted)) of 11.5 µM and a GI50 (RPMI-8226) of 2 µM. The CC50 (RPMI-8226; [7]) was 60.3 µM, the TGI (RPMI-8226; read-out: pTGI (converted)) was 7.08 µM and the GI50 (SNB-75) was 30.9 µM. The LC50 (SNB-75) was > 100 µM, the TGI (SNB-75; read-out: pTGI (converted)) was > 100 µM and the GI50 (Malme-3M) was 8.32 µM. The CC50 (Malme-3M; [7]) was 67.6 µM, the TGI (Malme-3M; read-out: pTGI (converted)) was 24.5 µM and the GI50 (LOX IMVI) was 6.17 µM. The LC50 (50% net cell kill) (LOX IMVI) was 42.7 µM, the TGI (LOX IMVI; read-out: pTGI (converted)) was 18.2 µM and the GI50 (COLO 205) was 7.41 µM. For the same compound, the LC50 (COLO 205) was > 100 µM, the TGI (COLO 205; read-out: pTGI (converted)) was 34.7 µM and the GI50 [6] was 13.5 µM. For the same compound, the LC50 (50% net cell death) [6] was > 100 µM, the TGI ([6]; read-out: pTGI (converted)) was 45.7 µM and the GI50 (RXF 393) was 9.12 µM. The CC50 (RXF 393; [7]) was > 100 µM and the TGI (RXF 393; read-out: pTGI (converted)) was 38 µM.
